Results published in ChEMBL document CHEMBL1240507, “Peptidic HIV integrase inhibitors derived from HIV gene products: structure-activity relationship studies” (Bioorg Med Chem, 2010).
pIC50: −log10 of the molar value. Calls of active or inactive are those of the source. The calls are words filed in the database; no cut-off is given here.

Tests used:
[1] = biological target: T1, Human immunodeficiency virus type 1 integrase (Human immunodeficiency virus 1, UniProt Q7ZJM1); experiment: Inhibition of HIV1 integrase 3'-processing activity expressed in Escherichia coli after 60 mins
Procedure, shortened: (§1)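 Recombinant IN was expressed in and purified from E. coli, with 10% glycerol in all buffers. Reactions contained 400 nM IN, 20 nM 5'-end [³²P]-labeled oligonucleotide substrate and inhibitor at varied concentrations, with 10% DMSO alone as control. Reactions were stopped with EDTA/formamide loading dye. IC50 came from a logistic nonlinear fit.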

[2] = biological target: T1, Human immunodeficiency virus type 1 integrase; experiment: Inhibition of HIV1 integrase strand transfer activity expressed in Escherichia coli after 60 mins; procedure, shortened: as §1
MT4 [3] = experiment: Cytotoxicity against human MT4 cells at 10 uM after 6 to 7 days; assay type: cell-based; conditions: mt4, 10 µM
[4] = tested on: Human immunodeficiency virus 1; experiment: Antiviral activity against HIV1 HXB2 infected in human MT4 cells assessed as protection against virus-induced cell death at 1.25 uM after 6 to 7 days by luciferase assay; assay type: functional, organism-based
Procedure, shortened: (§2)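 MT-4 luciferase reporter cells (1×10^3 cells) were infected with HIV-1 HXB2 in the presence of peptides at various concentrations. At 6–7 days post-infection, cells were lysed and luciferase activity was read by chemiluminescence.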

[5] = tested on: Human immunodeficiency virus 1; experiment: Antiviral activity against HIV1 HXB2 infected in human MT4 cells assessed as protection against virus-induced cell death at 10 uM after 6 to 7 days by luciferase assay; assay type: functional, organism-based; procedure, shortened: as §2
[6] = tested on: Human immunodeficiency virus 1; experiment: Antiviral activity against HIV1 HXB2 infected in human MT4 cells assessed as protection against virus-induced cell death at 2.5 to 5 uM after 6 to 7 days by luciferase assay; assay type: functional, organism-based; procedure, shortened: as §2
[7] = tested on: Human immunodeficiency virus 1; experiment: Antiviral activity against HIV1 HXB2 infected in human MT4 cells assessed as protection against virus-induced cell death after 6 to 7 days by luciferase assay; assay type: functional, organism-based; procedure, shortened: as §2
[8] = tested on: Human immunodeficiency virus 1; experiment: Antiviral activity against HIV1 HXB2 infected in human MT4 cells assessed as protection against virus-induced cell death at 5 uM after 6 to 7 days by luciferase assay; assay type: functional, organism-based
Procedure, shortened: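 MT-4 luciferase reporter cells (1×10^3 per well) infected with HIV-1 HXB2 while exposed to a range of peptide concentrations. After 6–7 days post-infection, cells were lysed, luciferase activity was measured with a Steady-Glo kit, and chemiluminescence was read on a luminometer.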

MT4 [9] = experiment: Cytotoxicity against human MT4 cells at >5 uM after 6 to 7 days; assay type: cell-based

T1 sequence (Q7ZJM1 whole entry): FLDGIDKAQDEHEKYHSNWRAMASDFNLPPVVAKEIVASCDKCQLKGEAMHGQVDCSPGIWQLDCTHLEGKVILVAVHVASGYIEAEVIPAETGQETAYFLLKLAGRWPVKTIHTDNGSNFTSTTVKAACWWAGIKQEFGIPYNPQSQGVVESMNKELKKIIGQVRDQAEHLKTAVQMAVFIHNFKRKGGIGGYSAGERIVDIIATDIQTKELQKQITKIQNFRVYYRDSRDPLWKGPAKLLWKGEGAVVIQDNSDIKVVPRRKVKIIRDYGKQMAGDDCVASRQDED

Row | Compound | Activity (MT4 [3]) | Activity [7] | further results
1 | CC[C@H](C)[C@H](NC(=O)[C@H](CCCNC(=N)N)NC(=O)[C@H](Cc1ccccc1)NC(=O)[C@H](Cc1cnc[nH]1)NC(=O)[C@@H](NC(=O)[C@H](Cc1ccccc1)NC(=O)[C@H](CC(C)C)NC(=O)[C@H](CC(C)C)NC(=O)[C@H](CCC(N)=O)NC(=O)[C@H](CCC(N)=O)NC(=O)[C@H](CC(C)C)NC(C)=O)[C@@H](C)CC)C(=O)NCC(=O)N[C@@H](CCCNC(=N)N)C(=O)N[C@@H](CCCNC(=N)N)C(=O)N[C@@H](CCCNC(=N)N)C(=O)N[C@@H](CCCNC(=N)N)C(=O)N[C@@H](CCCNC(=N)N)C(=O)N[C@@H](CCCNC(=N)N)C(=O)N[C@@H](CCCNC(=N)N)C(=O)N[C@@H](CCCNC(=N)N)C(N)=O | Toxic | – | pIC50 [1]: 6.89; pIC50 [2]: 7.22
2 | CC[C@H](C)[C@H](NC(=O)[C@H](C)NC(=O)[C@H](CCC(=O)O)NC(C)=O)C(=O)N[C@H](C(=O)N[C@@H](CCCNC(=N)N)C(=O)N[C@H](C(=O)N[C@@H](CC(C)C)C(=O)N[C@@H](CCC(N)=O)C(=O)N[C@@H](CCC(N)=O)C(=O)N[C@@H](CC(C)C)C(=O)N[C@@H](CC(C)C)C(=O)N[C@@H](Cc1ccccc1)C(=O)N[C@H](C(=O)N[C@@H](Cc1cnc[nH]1)C(=O)N[C@@H](Cc1ccccc1)C(=O)N[C@@H](CCCNC(=N)N)C(=O)N[C@H](C(=O)NCC(=O)N[C@@H](CCCNC(=N)N)C(=O)N[C@@H](CCCNC(=N)N)C(=O)N[C@@H](CCCNC(=N)N)C(=O)N[C@@H](CCCNC(=N)N)C(=O)N[C@@H](CCCNC(=N)N)C(=O)N[C@@H](CCCNC(=N)N)C(=O)N[C@@H](CCCNC(=N)N)C(=O)N[C@@H](CCCNC(=N)N)C(N)=O)[C@@H](C)CC)[C@@H](C)CC)[C@@H](C)CC)[C@@H](C)CC | – | – | pIC50 [1]: 7.05; pIC50 [2]: 7.40; Activity [4]: Active; Activity [5]: inactive
3 | CC[C@H](C)[C@H](NC(=O)[C@H](C)NC(=O)[C@H](CCC(=O)O)NC(C)=O)C(=O)N[C@H](C(=O)N[C@@H](CCCNC(=N)N)C(=O)N[C@H](C(=O)N[C@@H](CC(C)C)C(=O)N[C@@H](CCC(N)=O)C(=O)N[C@@H](CCC(N)=O)C(=O)N[C@@H](CC(C)C)C(=O)N[C@@H](CC(C)C)C(=O)N[C@@H](Cc1ccccc1)C(=O)N[C@H](C(=O)N[C@@H](CCC(=O)O)C(=O)N[C@@H](Cc1ccccc1)C(=O)N[C@@H](CCCNC(=N)N)C(=O)N[C@H](C(=O)N[C@@H](CCCCN)C(=O)N[C@@H](CCCNC(=N)N)C(=O)N[C@@H](CCCNC(=N)N)C(=O)N[C@@H](CCCNC(=N)N)C(=O)N[C@@H](CCCNC(=N)N)C(=O)N[C@@H](CCCNC(=N)N)C(=O)N[C@@H](CCCNC(=N)N)C(=O)N[C@@H](CCCNC(=N)N)C(=O)N[C@@H](CCCNC(=N)N)C(N)=O)[C@@H](C)CC)[C@@H](C)CC)[C@@H](C)CC)[C@@H](C)CC | – | – | Activity [6]: Active
4 | CC[C@H](C)[C@H](NC(=O)[C@H](CCCNC(=N)N)NC(=O)[C@H](Cc1ccccc1)NC(=O)[C@H](Cc1cnc[nH]1)NC(=O)[C@@H](NC(=O)[C@H](Cc1ccccc1)NC(=O)[C@H](CC(C)C)NC(=O)[C@H](CC(C)C)NC(=O)[C@H](CCC(N)=O)NC(=O)[C@H](CCC(N)=O)NC(=O)[C@H](CC(C)C)NC(=O)[C@H](CCCCN)NC(=O)[C@H](CCCNC(=N)N)NC(=O)[C@@H](NC(=O)[C@@H](NC(=O)[C@H](CCC(=O)O)NC(=O)[C@H](CCC(=O)O)NC(C)=O)[C@@H](C)CC)[C@@H](C)CC)[C@@H](C)CC)C(=O)NCC(=O)N[C@@H](CCCNC(=N)N)C(=O)N[C@@H](CCCNC(=N)N)C(=O)N[C@@H](CCCNC(=N)N)C(=O)N[C@@H](CCCNC(=N)N)C(=O)N[C@@H](CCCNC(=N)N)C(=O)N[C@@H](CCCNC(=N)N)C(=O)N[C@@H](CCCNC(=N)N)C(=O)N[C@@H](CCCNC(=N)N)C(N)=O | – | – | Activity [5]: inactive
5 | Ac-AQQLLFIHFRIGRRRRRRRR-NH2 | – | Dose-dependent effect | –
6 | Ac-EAEIRIKQQLLFIHFRIGRRRRRRRR-NH2 | – | – | Activity [5]: Active
7 | Ac-EAIERILKQLLFIHFRIGRRRRRRRR-NH2 | – | – | Activity [6]: Active
8 | Ac-EAIIRILQELLFKHFRIGRRRRRRRR-NH2 | – | – | Activity [5]: inactive
9 | Ac-EAIIRILQQLEFIHKRIGRRRRRRRR-NH2 | – | – | Activity [6]: Active
10 | Ac-EEIIRKLQQLLFIEFRIKRRRRRRRR-NH2 | – | – | Activity [5]: inactive
11 | Ac-LAQLLFIHFRIGRRRRRRRR-NH2 | Toxic | Dose-dependent effect | –
12 | Ac-LQALLFIHFRIGRRRRRRRR-NH2 | Toxic | Dose-dependent effect | –
13 | Ac-LQQALFIHFRIGRRRRRRRR-NH2 | Toxic | Dose-dependent effect | –
14 | Ac-LQQLAFIHFRIGRRRRRRRR-NH2 | Toxic | Dose-dependent effect | –
15 | Ac-LQQLLAIHFRIGRRRRRRRR-NH2 | Toxic | Dose-dependent effect | Activity [8]: inactive
16 | Ac-LQQLLFAHFRIGRRRRRRRR-NH2 | – | Dose-dependent effect | Activity (MT4 [9]): Toxic; Activity [8]: inactive
17 | Ac-LQQLLFIAFRIGRRRRRRRR-NH2 | – | Dose-dependent effect | Activity (MT4 [9]): Toxic
18 | Ac-LQQLLFIHARIGRRRRRRRR-NH2 | Toxic | Dose-dependent effect | –
19 | Ac-LQQLLFIHFAIGRRRRRRRR-NH2 | Toxic | Dose-dependent effect | –
20 | Ac-LQQLLFIHFRAGRRRRRRRR-NH2 | – | Dose-dependent effect | –
21 | Ac-LQQLLFIHFRIARRRRRRRR-NH2 | – | Dose-dependent effect | pIC50 [1]: 7.05
